Compound activity from PubChem BioAssay.
H69AR growth 86K = proliferation blockers of H69AR lung cancer cells, primary screen, cell-based, human, 86K library. H69AR lung tumor viability, ATP luminescence, 72 h; active compounds read low. viability, % at 10 µM. 6% of 85,000 active;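 active = viability at or below 40%; inactive = viability above 40%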;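 also: multidrug resistant small cell line overexpressing MRP-1 efflux transporter; 100% = mean luminescence of untreated control wells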
HUVEC inhibit = inhibitors of HUVEC proliferation, primary screen, cell-based, 384-well | CellTiter-Glo luminescence, 72 h; active compounds read low | viability, % at 10 µM (by protocol) | 1.1% of 86,000 active;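 active = viability at or below 30%; inactive = viability above 30%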;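 also: 100% = median luminescence of DMSO-only cell control wells on each plate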
HCT116 PTEN-null = growth suppression of PTEN-null HCT116, primary screen, cell-based, CellTiter-Glo; viability, % at 10 µM; 1.2% of 140,000 active; AID 827, 2007; HCT116 PTEN-null viability, 60 h; active compounds read low;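 active = viability at or below a set limit, 4 SD under the median of all tested compounds, cut at about 3.7% in these data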;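 also: PTEN knockout HCT116 line with beta catenin targeted HCT116 as companion control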
HCT116 bCat-KO = primary screen for growth suppressors in beta-catenin knockout HCT116 cells (colon tumor, human); HCT116 beta-catenin knockout viability, CellTiter-Glo, 60 h; active compounds read low; viability, % at 10 µM; 1.5% of 140,000 active;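 active = viability at or under a set limit, the compound median less 4 SD, cut at about 6% in these data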;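 also: 0% = Hyamine 1622 control at 20 µM and 100% = untreated cell control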
Fibroblast inh = antiproliferative effect on LL 47 fibroblasts – human, LL 47 cells, CellTiter-Glo luminescence, primary screen. viability, % at 10 µM. LL 47 human lung fibroblast viability, ATP luminescence; active compounds read low. 1.1% of 85,000 active;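 active = viability at or below 50% in the single dose screen; inactive = viability above 50%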;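 also: compound exposure lasted 72 h before the ATP readout; 100% = median luminescence of untreated cell-only wells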
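test system = LL 47 human lung fibroblasts | amount = 1,150 fibroblasts seeded per well | medium = 15% FBS in IMEM | times = overnight cell rest, 72 h compound treatment at 37 °C | measured by = CellTiter-Glo luminescence measuring cellular ATP | read-out = viability percentage against median untreated-cell control | benchmarks = cell-only wells, no compound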
* = called active by the depositor; nt = no result given. This excerpt belongs to a sample that is enriched for hits.

SMILES	H69AR growth 86K	HUVEC inhibit	HCT116 PTEN-null	HCT116 bCat-KO	Fibroblast inh
Cc1ccc(Oc2ccc(-c3nnc(-c4ccccc4)o3)cc2[N+](=O)[O-])cc1C	nt	nt	88	89	nt
COC(=O)[C@@H]1CC[C@H](C)[C@@H](c2ccc(C)cc2)N1C(=O)c1ccc(/C=N/O[C@@H](C)CN2CCCCc3nc(C)c(C)cc32)cc1	nt	nt	12	5.9*	nt
Cc1[nH]n2c(=O)c3c(nc2c1-c1ccccc1)CCC3	25*	80	83	97	96
COc1ccc(CCC(=O)Nc2nc3ccccc3[nH]2)cc1	nt	nt	102	90	nt
O=C(COC(=O)c1ccccc1NC(=O)C1CC1)c1ccc2c(c1)OCCO2	nt	nt	94	84	nt
CCNc1nc(NC(C)(C)C)nc(N(C#N)CC)n1	33*	97	101	97	94
Cc1cc(Cl)ccc1OCCCC(N)=O	111	86	103	97	42*
CC(=O)c1sc(Nc2nc3ccc(F)cc3s2)nc1C	21*	57	50	50	94
Fc1cc(Br)ccc1Nc1nc2ccccc2n2nnnc12	25*	33	82	83	73
Cc1ccc2nc(/C(C#N)=C\c3ccc([N+](=O)[O-])o3)[nH]c2c1	nt	nt	1.5*	1.9*	nt
CCOc1ccc(Nc2oc(-c3ccc(Cl)cc3)nc2C#N)cc1	32*	82	63	73	42*
Cc1c(C#N)c2ccccc2n1CC(=O)N1CCCC1	94	102	105	93	95
CCN(CC)S(=O)(=O)c1cccc(C(=O)Nc2cc(C)cc(C)c2)c1	32*	82	85	83	100
COCCNC(=O)CSc1nc2ccc(N3CCOCC3)cc2c(=O)n1CCc1ccccc1	81	94	102	98	98
CC1(C)CC(=O)C2=C(C1)OC(N)=C(C#N)C21C(=O)N2CCCc3cccc1c32 (stereo not drawn)	91	108	97	96	100
CCOc1ccc(C2=Nn3c(nnc3-c3ccccn3)SC2)cc1	30*	95	91	83	94
O=Cc1ccc(Sc2nnc(-c3ccccc3)o2)c([N+](=O)[O-])c1	2.0*	2.4*	6	17	79
COc1ccc(C2C=C(c3ccc(C)c(C)c3)Nc3ncnn32)c(OC)c1OC (stereo not drawn)	25*	62	39	40	62
CN(C)C(=O)CSc1nnc(Cc2ccc([N+](=O)[O-])cc2)o1	nt	nt	98	101	nt
CCN1CCN(c2ncnc3c2cnn3-c2ccccc2)CC1	88	98	100	88	103
CCC(C)NC(=O)C1CCN(S(=O)(=O)c2ccc(OC)cc2)CC1 (stereo not drawn)	99	99	100	95	104
N#CCC(=O)N1CCn2c1nc1ccccc12	97	98	96	94	89
CCOc1cc2c(cc1C(C)(C)C)NC(=O)CS2	37*	78	59	57	89
O=C(Nc1nc2ccccc2[nH]1)c1ccc(Cl)c(S(=O)(=O)N2CCCC2)c1	12*	75	39	25	73
COc1cccc(OC)c1/C(O)=C(\C#N)c1nc2ccccc2[nH]1	27*	88	89	84	91
SMILES	H69AR growth 86K	HUVEC inhibit	HCT116 PTEN-null	HCT116 bCat-KO	Fibroblast inh
Cc1nn(C(=O)N2CCOCC2)c(C)c1C	99	90	0.9*	0.9*	93
Cc1ccc(N2CCN(C(=O)c3ccccc3)CC2)c(C)c1	101	116	78	66	105
CCCOc1ccc2oc(=O)c3c(c2c1)CCCN3C(=O)CN1CCc2ccccc2C1	40*	44	47	42	94
CNc1nc(Sc2ccc(C)cc2)cc(C(F)(F)F)n1	nt	nt	74	77	nt
O=S(=O)(/N=C(/Nc1ccc(F)c(F)c1F)c1ccccc1)c1ccccc1	nt	nt	87	92	nt
COC(=O)c1cc(=O)n(CCc2ccc(OC)c(OC)c2)c(=Nc2ccc(F)c(Cl)c2)s1	1.1*	7.5*	3.7*	2.4*	10*
Cc1ccc(-n2nnc3c(SCC(=O)NCC4CCCO4)ncnc32)cc1 (stereo not drawn)	86	86	62	62	97
CC(C)C[C@H](NC(=O)OC(C)(C)C)c1nnc(SCc2ccccc2)o1	98	99	72	77	96
CCOC(=O)c1c(NC(C)=O)sc2c1CCC(C=NCCCN(CC)CC)=C2Sc1ccccc1	0.7*	3.2*	nt	nt	69
